# Measured values as given in ChEMBL document CHEMBL1926588, “Sulfur and selenium derivatives of quinazoline and pyrido[2,3-d]pyrimidine: synthesis and study of their potential cytotoxic activity in vitro” (Eur J Med Chem, 2012).
# How the values were obtained:
# MCF7 [1] = test: Selectivity ratio of GI50 for human 184B5 cells to GI50 for human MCF7 cells
# How it was run: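 Selectivity ratio is GI50 on non-tumoral 184B5 mammary cells divided by GI50 on MCF-7. Both come from the 72 h MTT assay. Ratio 3–6 means moderate selectivity, >6 high, and otherwise non-selective.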
# CCRF-CEM = test: Cytotoxicity against human CCRF-CEM cells after 72 hrs by MTT assay; type: functional; conditions: for CC50: read-out: LC50 (the source's name)
# How it was run: (§1)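 MTT read-out after 72 h exposure at 37 °C in humidified 5% CO2, with five concentrations between 0.01 and 100. GI50 is 50% growth reduction versus untreated controls, TGI is complete growth inhibition, and LC50 is the concentration killing 50% of cells. Minimum three independent experiments.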
# HT-29 = test: Cytotoxicity against human HT-29 cells after 72 hrs by MTT assay; type: functional; conditions: HT-29, 72 h; for CC50: read-out: LC50 (the source's name); how it was run: as §1
# [2] = Cytotoxicity against human HTB-54 cells after 72 hrs by MTT assay; type: functional; conditions: HTB-54, 72 h; for CC50: read-out: LC50 (the source's name); how it was run: as §1
# MCF7 [3] = test: Cytotoxicity against human MCF7 cells after 72 hrs by MTT assay; type: functional; conditions: MCF7, 72 h; how it was run: as §1
# [4] = Cytotoxicity against human 184B5 cells after 72 hrs by MTT assay; type: cell-based; conditions: for GI50 at 72 h: 184B5 cells; for LC50 / TGI: 184b5, 72 h; how it was run: as §1
# [5] = Cytotoxicity against human BEAS2B cells after 72 hrs by MTT assay; type: cell-based, BEAS-2B; conditions: for GI50 at 72 h: BEAS2B cells; for LC50 / TGI: beas-2b, 72 h; how it was run: as §1
# MCF7 [6] = test: Induction of apoptosis in human MCF7 cells assessed as cell death at 1 uM after 24 hrs by TUNEL analysis (reference value: 6.12 +/- 1.61%); type: functional
# MCF7 [7] = test: Induction of apoptosis in human MCF7 cells assessed as cell death at 5 uM after 24 hrs by TUNEL analysis (reference value: 9.28 +/- 1.71%); type: functional
# MCF7 [8] = test: Induction of apoptosis in human MCF7 cells assessed as cell death at 10 uM after 24 hrs by TUNEL analysis (reference value: 9.82 +/- 2.62%); type: functional
# MCF7 [9] = test: Induction of apoptosis in human MCF7 cells assessed as cell death at 15 uM after 24 hrs by TUNEL analysis (reference value: 5.13 +/- 4.32%); type: functional
# MCF7 [10] = test: Induction of apoptosis in human MCF7 cells assessed as cell death at 20 uM after 24 hrs by TUNEL analysis (reference value: 9.56 +/- 1.38%); type: functional
# MCF7 [11] = test: Induction of apoptosis in human MCF7 cells assessed as cell death at 10 uM after 4 hrs by TUNEL analysis (reference value: 5.85 +/- 5.21%); type: functional
# MCF7 [12] = test: Induction of apoptosis in human MCF7 cells assessed as cell death at 10 uM after 12 hrs by TUNEL analysis (reference value: 6.02 +/- 0.85%); type: functional
# MCF7 [13] = test: Induction of apoptosis in human MCF7 cells assessed as cell death at 10 uM after 48 hrs by TUNEL analysis (reference value: 4.23 +/- 1.99%); type: functional
# MCF7 [14] = test: Cell cycle arrest in human MCF7 cells assessed as accumulation at subG1 phase at 15 uM after 4 hrs by propidium iodide staining-based flow cytometric analysis (reference value: 5.90 +/- 1.36%); type: functional
# MCF7 [15] = test: Cell cycle arrest in human MCF7 cells assessed as accumulation at subG1 phase at 15 uM after 12 hrs by propidium iodide staining-based flow cytometric analysis (reference value: 2.17 +/- 0.24%); type: functional
# MCF7 [16] = test: Cell cycle arrest in human MCF7 cells assessed as accumulation at subG1 phase at 15 uM after 24 hrs by propidium iodide staining-based flow cytometric analysis (reference value: 2.93 +/- 0.54%); type: functional
# MCF7 [17] = test: Cell cycle arrest in human MCF7 cells assessed as accumulation at G0/G1 phase at 15 uM after 4 hrs by propidium iodide staining-based flow cytometric analysis (reference value: 49.38 +/- 4.74%); type: functional
# MCF7 [18] = test: Cell cycle arrest in human MCF7 cells assessed as accumulation at G0/G1 phase at 15 uM after 12 hrs by propidium iodide staining-based flow cytometric analysis (reference value: 57.34 +/- 1.64%); type: functional
# MCF7 [19] = test: Cell cycle arrest in human MCF7 cells assessed as accumulation at G0/G1 phase at 15 uM after 24 hrs by propidium iodide staining-based flow cytometric analysis (reference value: 51.83 +/- 5.64%); type: functional
# MCF7 [20] = test: Cell cycle arrest in human MCF7 cells assessed as accumulation at S phase at 15 uM after 4 hrs by propidium iodide staining-based flow cytometric analysis (reference value: 19.09 +/- 4.54%); type: functional
# MCF7 [21] = test: Cell cycle arrest in human MCF7 cells assessed as accumulation at S phase at 15 uM after 12 hrs by propidium iodide staining-based flow cytometric analysis (reference value: 17.07 +/- 4.00%); type: functional
# MCF7 [22] = test: Cell cycle arrest in human MCF7 cells assessed as accumulation at S phase at 15 uM after 24 hrs by propidium iodide staining-based flow cytometric analysis (reference value: 12.39 +/- 1.54%); type: functional
# MCF7 [23] = test: Cell cycle arrest in human MCF7 cells assessed as accumulation at G2/M phase at 15 uM after 4 hrs by propidium iodide staining-based flow cytometric analysis (reference value: 21.60 +/- 5.37%); type: functional
# MCF7 [24] = test: Cell cycle arrest in human MCF7 cells assessed as accumulation at G2/M phase at 15 uM after 12 hrs by propidium iodide staining-based flow cytometric analysis (reference value: 22.11 +/- 3.86%); type: functional
# MCF7 [25] = test: Cell cycle arrest in human MCF7 cells assessed as accumulation at G2/M phase at 15 uM after 24 hrs by propidium iodide staining-based flow cytometric analysis (reference value: 32.37 +/- 7.73%); type: functional
# [26] = Permeability of the compound across human Caco2 cells; type: ADME, cell-based; conditions: Caco-2, read-out: permeability
smiles,measurement,setting,value
C[Se]c1nc([Se]C)c2ccccc2n1,RatioGI50,MCF7 [1],12
same,GI50,CCRF-CEM,31.2 µM
same,TGI,CCRF-CEM,54.9 µM
same,CC50,CCRF-CEM,78.5 µM
same,GI50,HT-29,7.46 µM
same,TGI,HT-29,33.8 µM
same,CC50,HT-29,76.8 µM
same,GI50,[2],26.6 µM
same,TGI,[2],84.2 µM
same,CC50,[2],> 100 µM
same,GI50,MCF7 [3],5.97 µM
same,LC50,MCF7 [3],> 100 µM
same,TGI,MCF7 [3],50.7 µM
same,GI50 at 72 h,[4],71.5 µM
same,LC50,[4],> 100 µM
same,TGI,[4],> 100 µM
CCCCCSc1nc(O)c2ccccc2n1,RatioGI50,MCF7 [1],>12
same,GI50,CCRF-CEM,52.1 µM
same,TGI,CCRF-CEM,86 µM
same,CC50,CCRF-CEM,> 100 µM
same,GI50,HT-29,74.6 µM
same,TGI,HT-29,> 100 µM
same,CC50,HT-29,> 100 µM
same,GI50,[2],30.4 µM
same,TGI,[2],> 100 µM
same,CC50,[2],> 100 µM
same,GI50,MCF7 [3],7.82 µM
same,LC50,MCF7 [3],> 100 µM
same,TGI,MCF7 [3],81.4 µM
same,GI50 at 72 h,[4],> 100 µM
same,LC50,[4],> 100 µM
same,TGI,[4],> 100 µM
same,GI50 at 72 h,[5],51.4 µM
same,LC50,[5],> 100 µM
same,TGI,[5],> 100 µM
CSc1ccc(CNc2nc(SC)nc3ncccc23)cc1,Activity,MCF7 [6],3.4%
same,Activity,MCF7 [7],13.7%
same,Activity,MCF7 [8],25.95%
same,Activity,MCF7 [9],23.95%
same,Activity,MCF7 [10],22.63%
same,Activity,MCF7 [11],5.26%
same,Activity,MCF7 [12],11.51%
same,Activity,MCF7 [13],11.66%
same,Activity,MCF7 [14],3.88%
same,Activity,MCF7 [15],2.24%
same,Activity,MCF7 [16],2.97%
same,Activity,MCF7 [17],50.42%
same,Activity,MCF7 [18],55.42%
same,Activity,MCF7 [19],52.91%
same,Activity,MCF7 [20],18.02%
same,Activity,MCF7 [21],19.35%
same,Activity,MCF7 [22],11.04%
same,Activity,MCF7 [23],23.88%
same,Activity,MCF7 [24],22.99%
same,Activity,MCF7 [25],30.2%
same,Papp,[26],4.4 ×10⁻⁶ cm/s
same,GI50,CCRF-CEM,5.35 µM
same,TGI,CCRF-CEM,16.8 µM
same,CC50,CCRF-CEM,59 µM
same,GI50,HT-29,4.32 µM
same,TGI,HT-29,7.03 µM
same,CC50,HT-29,8.75 µM
same,GI50,[2],3.28 µM
same,TGI,[2],14.8 µM
same,CC50,[2],63.6 µM
same,GI50,MCF7 [3],0.05 µM
same,LC50,MCF7 [3],9.13 µM
same,TGI,MCF7 [3],4.37 µM
same,GI50 at 72 h,[4],0.19 µM
same,LC50,[4],5.64 µM
same,TGI,[4],1.14 µM
same,GI50 at 72 h,[5],0.6 µM
same,LC50,[5],8.47 µM
same,TGI,[5],3.77 µM
CC[C@@]1(O)C(=O)OCc2c1cc1n(c2=O)Cc2cc3ccccc3nc2-1 [CAMPTOTHECIN],Activity,MCF7 [6],17.42%
same,Activity,MCF7 [7],13.42%
same,Activity,MCF7 [8],18.67%
same,Activity,MCF7 [9],21.21%
same,Activity,MCF7 [10],17.59%
same,Activity,MCF7 [11],6.71%
same,Activity,MCF7 [12],11.36%
same,Activity,MCF7 [13],46.12%
same,Activity,MCF7 [14],5.39%
same,Activity,MCF7 [15],3.06%
same,Activity,MCF7 [16],3.05%
same,Activity,MCF7 [17],47.24%
same,Activity,MCF7 [18],59.5%
same,Activity,MCF7 [19],58.52%
same,Activity,MCF7 [20],18.36%
same,Activity,MCF7 [21],16.24%
same,Activity,MCF7 [22],15.27%
same,Activity,MCF7 [23],23.38%
same,Activity,MCF7 [24],20.21%
same,Activity,MCF7 [25],20.25%
CCCCC[Se]c1nc(NCc2ccccc2)c2ccccc2n1,RatioGI50,MCF7 [1],1418
same,Activity,MCF7 [6],3.84%
same,Activity,MCF7 [7],14.37%
same,Activity,MCF7 [8],30.13%
same,Activity,MCF7 [9],24.88%
same,Activity,MCF7 [10],30.95%
same,Activity,MCF7 [11],8.11%
same,Activity,MCF7 [12],13.39%
same,Activity,MCF7 [13],14.91%
same,Activity,MCF7 [14],4.42%
same,Activity,MCF7 [15],2.13%
same,Activity,MCF7 [16],3.28%
same,Activity,MCF7 [17],46.24%
same,Activity,MCF7 [18],55.3%
same,Activity,MCF7 [19],46.97%
same,Activity,MCF7 [20],16.66%
same,Activity,MCF7 [21],17.01%
same,Activity,MCF7 [22],12.2%
same,Activity,MCF7 [23],28.5%
same,Activity,MCF7 [24],25.83%
same,Activity,MCF7 [25],34.79%
same,Papp,[26],5.6 ×10⁻⁶ cm/s
same,GI50,CCRF-CEM,34.5 µM
same,TGI,CCRF-CEM,72.5 µM
same,CC50,CCRF-CEM,> 100 µM
same,GI50,HT-29,72.7 µM
same,TGI,HT-29,> 100 µM
same,CC50,HT-29,> 100 µM
same,GI50,[2],37.7 µM
same,TGI,[2],81.1 µM
same,CC50,[2],> 100 µM
same,GI50,MCF7 [3],0.05 µM
same,LC50,MCF7 [3],99.4 µM
same,TGI,MCF7 [3],47.1 µM
same,GI50 at 72 h,[4],70.9 µM
same,LC50,[4],> 100 µM
same,TGI,[4],> 100 µM
same,GI50 at 72 h,[5],44.1 µM
same,LC50,[5],> 100 µM
same,TGI,[5],> 100 µM
